The source made the active and inactive calls. The rule behind the calls is not given here.
Key:
[1] = target: T1, G-protein coupled receptor 55 (Homo sapiens, UniProt Q9Y2T6); test: Agonist activity at human GPR55 transfected in CHO cells at 10 uM after 90 mins by beta-arrestin translocation assay; assay type: cell-based
Procedure, shortened: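 CHO cells stably expressing human GPR55 (β-galactosidase fragment complementation) were seeded at 20,000 cells/well in Opti-MEM with 2% FCS for 24 h at 37°C. Compound was diluted in PBS with 10% DMSO and 0.1% BSA, screened at 10 µM and incubated 90 min at 37°C. Galacton-Star/Emerald-II/lysis buffer (1:5:19) was added for 60 min at RT, then luminescence was read. Response is relative to 1 µM LPI (100%).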

Cannabinoid receptor 2 = Cannabinoid receptor 2 (Homo sapiens, UniProt P34972); test: Displacement of [3H]-CP55,940 from human CB2 receptor transfected in CHOK1 cells; assay type: cell-based, CHO-K1
Procedure, shortened: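 CHO cells stably expressing human CB2 supplied the membranes, 1 µg protein per vial. Compounds were screened at 10 µM, and full competition curves were run where inhibition was about 50% or more. Three independent experiments in duplicate.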

Cannabinoid receptor 1 [2] = target: T2, Cannabinoid receptor 1 (Homo sapiens, UniProt P21554); test: Displacement of [3H]-CP55,940 from human CB1 receptor transfected in CHOK1 cells; assay type: cell-based, CHO-K1
[3] = target: T3, N-arachidonyl glycine receptor (Homo sapiens) (UniProt Q14330); test: Antagonist activity at human GPR18 transfected in CHO cells assessed as delta9-THC-induced beta-arrestin recruitment at 10 uM incubated 60 mins prior to delta9-THC addition by beta-arrestin translocation assay; assay type: cell-based; design: scale not given: the % may be the effect or the level left
T3 sequence (whole entry): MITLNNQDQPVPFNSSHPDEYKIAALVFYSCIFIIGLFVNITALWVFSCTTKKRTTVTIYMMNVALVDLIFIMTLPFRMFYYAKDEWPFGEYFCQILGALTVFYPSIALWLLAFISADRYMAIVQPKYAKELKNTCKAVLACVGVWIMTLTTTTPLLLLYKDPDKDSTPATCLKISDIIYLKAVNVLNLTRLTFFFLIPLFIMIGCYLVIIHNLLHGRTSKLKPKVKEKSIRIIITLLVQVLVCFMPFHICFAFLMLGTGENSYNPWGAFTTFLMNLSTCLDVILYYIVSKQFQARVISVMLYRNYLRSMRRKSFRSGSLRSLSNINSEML
Procedure, shortened: (§1)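 CHO cells stably expressing human GPR18 were seeded at 20,000 cells/well for 24 h at 37°C. Compound in PBS/10% DMSO/0.1% BSA was added 60 min before the GPR18 agonist 3 at 10 µM. The supplier's detection reagent was used, and luminescence was read after 60 min at RT. Screening was at 10 µM (% inhibition); IC50 from concentration-inhibition curves. Three independent experiments in duplicate.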

[4] = target: T4, N-arachidonyl glycine receptor (Homo sapiens, UniProt Q14330); test: Antagonist activity at human GPR18 transfected in CHO cells assessed as delta9-THC-induced beta-arrestin recruitment incubated 60 mins prior to delta9-THC addition by beta-arrestin translocation assay; assay type: cell-based; procedure, shortened: as §1
T4 sequence (Q14330 whole entry): T3 sequence (whole entry)

[5] = target: T1, G-protein coupled receptor 55; test: Antagonist activity at human GPR55 transfected in CHO cells assessed as inhibition of LPI-induced beta-arrestin recruitment incubated 60 mins prior to LPI addition by beta-arrestin translocation assay; assay type: cell-based
Procedure, shortened: (§2)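 CHO cells stably expressing human GPR55 were seeded at 20,000 cells/well for 24 h at 37°C. Compound in PBS/10% DMSO/0.1% BSA was added 60 min before 1 µM LPI. Galacton-Star/Emerald-II/lysis buffer (pH 8) was applied for 60 min at RT, with luminescence read-out. Screening was at 10 µM (% inhibition). IC50 was measured where inhibition exceeded 60%. Three independent experiments in duplicate.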

Cannabinoid receptor 1 [6] = target: T2, Cannabinoid receptor 1; test: Displacement of [3H]-CP55,940 from human CB1 receptor transfected in CHOK1 cells at 10 uM; assay type: cell-based; conditions: CHO-K1
Procedure, shortened: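 Human CB1 from membrane preparations of stably transfected CHO cells, 25 µg protein per vial. Competition with [3H]CP55,940 at 0.1 nM final, with test compound at 10 µM, read as % inhibition of radioligand binding. Final DMSO 2.5%. Three independent experiments in duplicate.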

[7] = target: T1, G-protein coupled receptor 55; test: Antagonist activity at human GPR55 transfected in CHO cells assessed as inhibition of LPI-induced beta-arrestin recruitment at 10 uM incubated 60 mins prior to LPI addition by beta-arrestin translocation assay; assay type: cell-based; design: scale not given: the % may be the effect or the level left; procedure, shortened: as §2

T2 sequence (P21554 whole entry): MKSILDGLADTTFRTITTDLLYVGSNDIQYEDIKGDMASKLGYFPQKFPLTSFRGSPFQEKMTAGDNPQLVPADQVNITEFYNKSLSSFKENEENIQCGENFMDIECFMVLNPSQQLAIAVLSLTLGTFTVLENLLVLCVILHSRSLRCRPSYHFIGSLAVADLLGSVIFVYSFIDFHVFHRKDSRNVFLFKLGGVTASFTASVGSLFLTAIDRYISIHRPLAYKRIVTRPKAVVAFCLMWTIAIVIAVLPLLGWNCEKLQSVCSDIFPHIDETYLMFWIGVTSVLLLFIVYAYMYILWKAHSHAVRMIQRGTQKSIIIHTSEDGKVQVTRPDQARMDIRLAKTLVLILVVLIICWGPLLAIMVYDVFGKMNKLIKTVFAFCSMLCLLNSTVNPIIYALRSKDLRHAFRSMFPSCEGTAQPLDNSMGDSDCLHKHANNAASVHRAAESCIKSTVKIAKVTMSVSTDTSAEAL
Chain of Cannabinoid receptor 2 (P34972 whole entry): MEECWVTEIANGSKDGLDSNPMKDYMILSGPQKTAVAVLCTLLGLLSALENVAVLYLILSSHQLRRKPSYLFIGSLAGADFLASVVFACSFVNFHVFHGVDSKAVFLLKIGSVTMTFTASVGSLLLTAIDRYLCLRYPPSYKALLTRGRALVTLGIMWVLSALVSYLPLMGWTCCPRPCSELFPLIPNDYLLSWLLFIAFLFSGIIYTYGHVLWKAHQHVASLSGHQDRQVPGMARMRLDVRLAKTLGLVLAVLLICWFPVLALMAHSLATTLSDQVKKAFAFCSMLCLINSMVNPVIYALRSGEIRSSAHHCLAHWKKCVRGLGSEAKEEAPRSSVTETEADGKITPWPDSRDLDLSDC
T1 sequence (Q9Y2T6 whole entry, the tested form may be a part): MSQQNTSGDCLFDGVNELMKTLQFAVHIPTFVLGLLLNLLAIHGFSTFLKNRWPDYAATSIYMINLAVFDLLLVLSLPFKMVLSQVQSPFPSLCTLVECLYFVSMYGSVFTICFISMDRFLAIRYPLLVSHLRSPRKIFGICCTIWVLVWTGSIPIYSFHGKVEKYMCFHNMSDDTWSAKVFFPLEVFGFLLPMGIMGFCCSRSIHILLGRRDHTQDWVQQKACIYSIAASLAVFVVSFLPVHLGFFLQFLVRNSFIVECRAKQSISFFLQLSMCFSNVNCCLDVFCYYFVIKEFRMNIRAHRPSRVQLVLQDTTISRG

For COc1c(C)c(C)c2oc(=O)c(Cc3ccccc3C)cc2c1C, the Activity [1] was “inactive”, the Ki (Cannabinoid receptor 2) was 0.66 µM and the Ki (Cannabinoid receptor 1 [2]) was 7.86 µM. The Activity [3] was 33%, the IC50 [4] was over 10 µM and the IC50 [5] was 7.69 µM.
In the case of Cc1c(O)c(C)c2cc(Cc3ccccc3)c(=O)oc2c1C, the Activity [1] is reported as “inactive”, the Ki (Cannabinoid receptor 2) is reported as 3.42 µM and the Activity (Cannabinoid receptor 1 [6]) is reported as 21%. It also gave a Ki (Cannabinoid receptor 1 [2]) of over 10 µM, an Activity [3] of 16% and an IC50 [4] of over 10 µM. For the same compound, the IC50 [5] was 9.32 µM.
CCCCCc1cc(OC)c2cc(Cc3cccc(Cl)c3)c(=O)oc2c1 was tested, and the Activity [1] was “inactive”, the Activity [7] was 36% and the IC50 [5] was over 10 µM.
In the case of CCCCCc1cc(O)c2cc(Cc3cccc(Cl)c3)c(=O)oc2c1, the Activity [1] is reported as “inactive”, the Activity [7] is reported as 30% and the IC50 [5] is reported as over 10 µM.
With COc1cc(C)cc2oc(=O)c(Cc3ccccc3)cc12 the Activity [1] was “inactive”, the Ki (Cannabinoid receptor 2) was at least 10 µM and the Activity (Cannabinoid receptor 1 [6]) was 45%. For the same compound, the Ki (Cannabinoid receptor 1 [2]) was at least 10 µM, the Activity [3] was 24% and the IC50 [4] was over 10 µM. For the same compound, the IC50 [5] was 6.74 µM.
With O=c1oc2ccccc2cc1Cc1ccccc1 the Activity [1] was “inactive”, the Activity [7] was 28% and the IC50 [5] was over 10 µM.
With COc1cccc(Cc2cc3c(OC)cc(CBr)cc3oc2=O)c1 the Activity [1] was “inactive”, the Activity [7] was 18% and the IC50 [5] was over 10 µM.
For COc1ccc2oc(=O)c(C)cc2c1, the Activity [1] was “inactive”, the Activity [7] was 13% and the IC50 [5] was over 10 µM.
With Cc1ccc(Cc2cc3c(O)cc(C)cc3oc2=O)cc1 the Activity [1] was “inactive”, the Activity [7] was 42% and the IC50 [5] was over 10 µM.
In the case of COc1cccc(Cc2cc3c(OC)cccc3oc2=O)c1, the Activity [1] is reported as “inactive”, the Activity [7] is reported as 54% and the IC50 [5] is reported as 10 µM.
With CCCCCCC(C)(C)c1cc(OC)c2cc(Cc3ccccc3OC)c(=O)oc2c1 the Activity [1] was “inactive”, the Activity [3] was 26% and the IC50 [4] was over 10 µM. For the same compound, the Activity [7] was 25% and the IC50 [5] was over 10 µM.
With O=c1oc2cccc(O)c2cc1Cc1ccccc1 the Activity [1] was “inactive”, the Activity [7] was 6% and the IC50 [5] was over 10 µM.
In the case of CCCCCc1cc(O)c2cc(Cc3ccccc3O)c(=O)oc2c1, the Activity [1] is reported as “inactive”, the Activity [7] is reported as 37% and the IC50 [5] is reported as over 10 µM.
O=c1oc2ccc3ccccc3c2cc1Cc1ccccc1 was tested, and the Activity [1] was “inactive” and the IC50 [5] was 2.81 µM.
COc1cccc(Cc2cc3c(OC)cc(Br)cc3oc2=O)c1 was tested, and the Activity [1] was “inactive”, the Activity (Cannabinoid receptor 1 [6]) was 38% and the Activity [3] was 31%. The IC50 [4] was over 10 µM and the IC50 [5] was 3.99 µM.
With CCCCCCC(C)(C)c1ccc([C@@H]2C[C@H](O)CC[C@H]2CCCO)c(O)c1 [CP-55940] the IC50 [4] was 5.99 µM.
For Cc1cc2cc(Cl)cc(Br)c2oc1=O, the Activity [1] was “inactive”, the Activity [7] was 45% and the IC50 [5] was over 10 µM.
For O=c1oc2ccc(I)cc2cc1Cc1ccccc1, the Activity [1] was “inactive”, the Activity [7] was 46% and the IC50 [5] was over 10 µM.
CCCCCc1cc(O)c2cc(Cc3ccccc3Cl)c(=O)oc2c1 was tested, and the Activity [1] was “inactive”, the Activity [3] was 0% and the IC50 [4] was over 10 µM. The Activity [7] was 0% and the IC50 [5] was over 10 µM.
For CCCCCc1cc(OC)c2cc(Cc3ccccc3)c(=O)oc2c1, the Activity [1] was “inactive”, the Activity [7] was 36% and the IC50 [5] was over 10 µM.
COc1c(C)c(C)c2oc(=O)c(Cc3ccccc3)cc2c1C was tested, and the Activity [1] was “inactive”, the Ki (Cannabinoid receptor 2) was 1.77 µM and the Activity (Cannabinoid receptor 1 [6]) was 42%. It also gave a Ki (Cannabinoid receptor 1 [2]) of at least 10 µM, an Activity [3] of 46% and an IC50 [4] of at least 10 µM. It also gave an IC50 [5] of 12.8 µM.
For Cc1cc(O)c2cc(Cc3ccccc3C)c(=O)oc2c1, the Activity [1] was “inactive”, the Activity [7] was 45% and the IC50 [5] was over 10 µM.
With Cc1cc2c(ccc3ccccc32)oc1=O the Activity [1] was “inactive”, the Activity [7] was 28% and the IC50 [5] was over 10 µM.

— ChEMBL document CHEMBL2384924, “Antagonists for the orphan G-protein-coupled receptor GPR55 based on a coumarin scaffold” (J Med Chem, 2013)
